# Results as given in ChEMBL document CHEMBL1147846, “Synthetic 2',5'-dimethoxychalcones as G(2)/M arrest-mediated apoptosis-inducing agents and inhibitors of nitric oxide production in rat macrophages” (Eur J Med Chem, 2007).
# Experiments:
# [1] = tested on: A549; assay: Cytotoxicity against human A549 cells by MTT microassay; type: functional, cell-based
# How it was run: (§1)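 MTT microassay in cultured human tumour cells from ATCC. Compounds were dissolved in DMSO and diluted in culture medium to 0.1% DMSO. Controls received medium with 0.1% DMSO, and 5-fluorouracil was the positive control. IC50 is given as mean ± SD, n = 3.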
# [2] = Cytotoxicity against human Hep 3B cells by MTT microassay; type: functional, cell-based, Hep 3B2; conditions: Hep3B; how it was run: as §1
# [3] = tested on: HT-29; assay: Cytotoxicity against human HT29 cells by MTT microassay; type: functional, cell-based; how it was run: as §1
# [4] = tested on: MCF7; assay: Cytotoxicity against human MCF7 cells by MTT microassay; type: functional, cell-based; how it was run: as §1
# [5] = Inhibition of beta-glucuronidase release from rat mast cells; type: functional; design: Inhibition: concentration or dose not given beside the values; conditions: for IC50: Rattus norvegicus
# [6] = Inhibition of histamine release from rat mast cells; type: functional; design: Inhibition: concentration or dose not given beside the values; conditions: for IC50: Rattus norvegicus
# [7] = tested on: Neutrophil; assay: Inhibition of 1 uM fMLP-stimulated beta-Glucuronidase release from rat neutrophils; type: functional, cell-based; conditions: for IC50: Rattus norvegicus, Neutrophil
# How it was run: (§2)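 Rat neutrophils were stimulated with fMLP plus cytochalasin B, and β-glucuronidase and lysozyme release were measured. Trifluoperazine was the positive control. IC50 is mean ± SD, n = 3; where IC50 exceeds 30, % inhibition at 30 is shown.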
# [8] = tested on: Neutrophil; assay: Inhibition of 5 ug/ml CB-stimulated Lysozyme release from rat neutrophils; type: functional, cell-based; conditions: for IC50: Rattus norvegicus, Neutrophil; how it was run: as §2
# [9] = tested on: Neutrophil; assay: Inhibition of 0.3 uM fMLP-stimulated superoxide anion generation in rat neutrophils; type: functional, cell-based; conditions: for IC50: Rattus norvegicus, Neutrophil
# How it was run: (§3)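 Rat neutrophils, with superoxide anion generation triggered by either fMLP combined with cytochalasin B or by PMA (3 nM).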
# [10] = tested on: Neutrophil; assay: Inhibition of 3 nM PMA-stimulated superoxide anion generation in rat neutrophils; type: functional, cell-based; conditions: for IC50: Rattus norvegicus, Neutrophil; how it was run: as §3
# [11] = tested on: RAW; assay: Inhibition of 1ug/ml LPS-stimulated nitirc oxide accumulation in RAW 264 cells after 24 hrs; type: functional, cell-based, Mus musculus; conditions: for IC50: Mus musculus, RAW, 24 h
# How it was run: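 RAW 264.7 cells were activated with LPS for 24 h. NO was measured as nitrite accumulated in the medium, by Griess reaction. 1400W was the positive control. Results are mean ± SD, n = 3.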
# [12] = tested on: RAW; assay: Inhibition of 1 ug/ml LPS-stimulated TNFalpha accumulation in RAW 264 cells after 24 hrs; type: functional, cell-based, Mus musculus; conditions: for IC50: Mus musculus, RAW, 24 h
# How it was run: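 RAW 264.7 cells were activated with LPS, and TNF-α formation in the culture medium was measured. Genistein was the positive control. Results are mean ± SD, n = 3.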
# [13] = tested on: MCF7; assay: Induction of apoptosis in MCF7 cells assessed as subG1-phase accumulation at 8.7 uM after 24 hrs; type: functional, Homo sapiens
# How it was run: (§4)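 MCF-7 cells were exposed to compound and washed with PBS at each time point. They were fixed in 4% paraformaldehyde/PBS (pH 7.4) for 30 min at room temperature, then permeabilized in 0.1% Triton X-100/0.1% sodium citrate for 2 min at 4 °C. PI staining followed for 30 min at 37 °C. FACScan flow cytometry counted ≥5000 cells. Apoptosis is the sub-G1 DNA fraction; controls received medium; three independent experiments.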
# [14] = tested on: MCF7; assay: Induction of apoptosis in MCF7 cells assessed as subG1-phase accumulation at 8.7 uM after 48 hrs; type: functional, Homo sapiens; how it was run: as §4
# [15] = tested on: MCF7; assay: Induction of apoptosis in MCF7 cells assessed as subG1-phase accumulation at 8.7 uM after 72 hrs; type: functional, Homo sapiens; how it was run: as §4
# [16] = tested on: MCF7; assay: Induction of apoptosis in MCF7 cells assessed as subG1-phase accumulation at 34.7 uM after 24 hrs; type: functional, Homo sapiens; how it was run: as §4
# [17] = tested on: MCF7; assay: Induction of apoptosis in MCF7 cells assessed as subG1-phase accumulation at 34.7 uM after 48 hrs; type: functional, Homo sapiens; how it was run: as §4
# [18] = tested on: MCF7; assay: Induction of apoptosis in MCF7 cells assessed as subG1-phase accumulation at 34.7 uM after 72 hrs; type: functional, Homo sapiens; how it was run: as §4
# [19] = tested on: MCF7; assay: Induction of apoptosis in MCF7 cells assessed as subG1-phase accumulation at 52 uM after 24 hrs; type: functional, Homo sapiens; how it was run: as §4
# [20] = tested on: MCF7; assay: Induction of apoptosis in MCF7 cells assessed as subG1-phase accumulation at 52 uM after 48 hrs; type: functional, Homo sapiens; how it was run: as §4
# [21] = tested on: MCF7; assay: Induction of apoptosis in MCF7 cells assessed as subG1-phase accumulation at 52 uM after 72 hrs; type: functional, Homo sapiens; how it was run: as §4
Compound,IC50 [1] [µM],IC50 [2] [µM],IC50 [3] [µM],IC50 [4] [µM],IC50 [5] [µM],IC50 ([6]; read-out: IC50) [µM],IC50 [7] [µM],IC50 [8] [µM],IC50 [9] [µM],Inhibition [10] [%],IC50 [10] [µM],IC50 [11] [µM],IC50 [12] [µM],also measured
COc1ccc(OC)c(C(=O)/C=C/c2cccs2)c1,11,8.4,13.3,3.8,> 30,> 30,> 30,14.6,> 30,7.9,> 30,> 10,> 30,Inhibition [5]: -4.6%; Inhibition [6]: 0.8%; Inhibition [7]: 38.5%; Inhibition [9]: 47.2%; Inhibition [11]: 49.8%; Inhibition [12]: 5.9%
COc1ccc(OC)c(C(=O)/C=C/c2ccsc2)c1,3.8,5.7,5.3,3.7,–,–,–,–,–,–,–,–,–,–
COc1ccc(OC)c(C(=O)/C=C/c2ccco2)c1,27.9,19,24.8,10.5,18.4,> 30,6.2,8.3,3,49.1,> 30,5.7,4.6,–
COc1ccc(OC)c(C(=O)/C=C/c2ccoc2)c1,22.1,12,21.3,18.2,–,–,–,–,–,–,–,–,–,–
COc1ccc(OC)c(C(=O)/C=C/c2ccc(C)o2)c1,51.5,26.5,43,10.3,> 30,–,22.2,17.8,> 30,39,> 30,> 10,> 10,Inhibition [5]: 12.7%; Inhibition [6]: 17.5%; IC50 [6]: > 30 µM; Inhibition [9]: 48.1%; Inhibition [11]: 29.5%; Inhibition [12]: -10.5%
COc1ccc(OC)c(C(=O)/C=C/c2ccc(C)s2)c1,4.5,3.4,1.8,2.6,> 30,> 30,> 30,> 30,> 30,-11.9,> 30,6.7,> 30,Activity [13]: 7.52%; Activity [14]: 16.39%; Activity [15]: 41.61%; Activity [16]: 4.05%; Activity [17]: 18.68%; Activity [18]: 62.4%; Activity [19]: 5.09%; Activity [20]: 21.23%; Activity [21]: 63.79%; Inhibition [5]: -2.7%; Inhibition [6]: 43.5%; Inhibition [7]: 45.6%; Inhibition [8]: 37.4%; Inhibition [9]: 49.1%; Inhibition [12]: 46%
COc1ccc(OC)c(C(=O)/C=C/c2sccc2C)c1,22.2,16.7,19.4,7.6,–,–,–,–,–,–,–,–,–,–
COc1ccc(OC)c(C(=O)/C=C/c2ccc(OC/C=C/c3ccccc3)cc2)c1,39.8,17.3,26.3,19,> 30,> 30,> 30,> 30,> 10,4.1,> 10,> 30,> 30,Inhibition [5]: -11.2%; Inhibition [6]: 0.3%; Inhibition [7]: 18.8%; Inhibition [8]: 33.1%; Inhibition [9]: -71.9%; Inhibition [11]: 27.9%; Inhibition [12]: 15%
COc1ccc(OC)c(C(=O)/C=C/c2ccc(OC(=O)/C=C/c3ccc(C)cc3)cc2)c1,29.7,29,16.4,12.6,–,–,–,–,–,–,–,–,–,–
COc1ccc(/C=C/C(=O)Oc2ccc(/C=C/C(=O)c3cc(OC)ccc3OC)cc2)cc1,60.4,42.6,23,4.1,–,–,–,–,–,–,–,–,–,–
COc1ccc(OC)c(C(=O)/C=C/c2ccc(Br)o2)c1,14.9,11,15.2,11,> 30,> 30,> 30,> 30,19.7,-2.2,> 30,12.8,> 30,Inhibition [5]: -13.3%; Inhibition [6]: 6.3%; Inhibition [7]: 36.9%; Inhibition [8]: 33.4%; Inhibition [12]: 35.6%
COc1ccc(OC)c(C(=O)/C=C/c2ccc(OC(=O)/C=C/c3cc(OC)c(OC)c(OC)c3)cc2)c1,36.7,23.2,23.8,6.4,–,–,–,–,–,–,–,–,–,–
CC(=N)NCc1cccc(CN)c1 [1400W],–,–,–,–,–,–,–,–,–,–,–,5.2,–,–
CC(=O)O[C@H](CC=C(C)C)C1=CC(=O)c2c(O)ccc(O)c2C1=O [ACETYLSHIKONIN],–,–,–,–,2.2,2,–,–,–,–,–,–,–,–
c1ccc2c(c1)[I+]c1ccccc1-2 [DIPHENYLENEIODONIUM CHLORIDE],–,–,–,–,–,–,–,–,5.8,–,3.3,–,–,–
O=c1[nH]cc(F)c(=O)[nH]1 [FLUOROURACIL],3.1,0.6,0.6,1.5,–,–,–,–,–,–,–,–,–,–
O=c1c(-c2ccc(O)cc2)coc2cc(O)cc(O)c12 [GENISTEIN],–,–,–,–,–,–,–,–,–,–,–,–,18.1,–
CN1CCN(CCCN2c3ccccc3Sc3ccc(C(F)(F)F)cc32)CC1 [TRIFLUOPERAZINE],–,–,–,–,–,–,13.2,12.7,–,–,–,–,–,–
